ChEMBL document CHEMBL1126647, “Fluorine-18-labeled progestin ketals: synthesis and target tissue uptake selectivity of potential imaging agents for receptor-positive breast tumors” (J Med Chem, 1993)

How the values were obtained:
Format in all cases: functional, tissue-based
[1] = target: T1, Progesterone receptor (Rattus norvegicus) (UniProt Q63449); experiment: Tissue distribution in liver 3 hr after [18F]-4 injection into estrogen-primed immature rats
T1 sequence (whole entry): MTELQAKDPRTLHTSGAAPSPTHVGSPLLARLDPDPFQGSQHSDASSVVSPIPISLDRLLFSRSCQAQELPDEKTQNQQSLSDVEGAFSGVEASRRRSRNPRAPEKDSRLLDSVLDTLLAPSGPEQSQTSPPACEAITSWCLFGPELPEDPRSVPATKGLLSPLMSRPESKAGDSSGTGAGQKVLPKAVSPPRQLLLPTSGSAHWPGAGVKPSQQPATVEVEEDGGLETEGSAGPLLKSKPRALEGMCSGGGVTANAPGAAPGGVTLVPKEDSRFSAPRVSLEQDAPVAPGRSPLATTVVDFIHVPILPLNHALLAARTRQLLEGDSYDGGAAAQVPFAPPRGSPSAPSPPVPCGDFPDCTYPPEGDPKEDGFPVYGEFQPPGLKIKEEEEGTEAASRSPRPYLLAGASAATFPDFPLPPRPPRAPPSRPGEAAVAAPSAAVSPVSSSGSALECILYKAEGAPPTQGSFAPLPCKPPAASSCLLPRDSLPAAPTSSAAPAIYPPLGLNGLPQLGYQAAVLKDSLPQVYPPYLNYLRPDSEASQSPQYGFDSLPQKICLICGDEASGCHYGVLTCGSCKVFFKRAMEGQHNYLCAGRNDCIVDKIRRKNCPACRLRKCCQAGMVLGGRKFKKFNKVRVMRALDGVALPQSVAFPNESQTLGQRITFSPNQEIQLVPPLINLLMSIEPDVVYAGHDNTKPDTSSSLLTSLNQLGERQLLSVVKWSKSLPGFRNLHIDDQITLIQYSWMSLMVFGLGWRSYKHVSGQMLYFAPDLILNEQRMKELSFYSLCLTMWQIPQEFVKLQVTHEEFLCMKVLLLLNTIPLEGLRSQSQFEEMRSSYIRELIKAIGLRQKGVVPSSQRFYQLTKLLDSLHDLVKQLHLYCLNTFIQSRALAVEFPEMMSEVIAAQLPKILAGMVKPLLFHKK
Outline: (§1)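 Immature female Sprague-Dawley rats, estradiol-primed (5 μg s.c. in 20% ethanol/sunflower oil, two successive days, used 24 h later). Tracer (30 Ci/mmol) in 10% ethanol/saline was injected iv into the tail vein under ether anesthesia. Animals were decapitated 3 h postinjection; organs weighed and gamma-counted. %ID/g, mean ± SD, n = 5.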

[2] = target: T1, Progesterone receptor (Rattus norvegicus); experiment: Tissue distribution in muscle 3 hr after [18F]4 injection into estrogen-primed immature rats; outline: as §1
[3] = target: T1, Progesterone receptor (Rattus norvegicus); experiment: Tissue distribution in uterus/blood 1 hr after [18F]4 injection into estrogen-primed immature rats at normal dose
Outline: (§2)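 Female Sprague-Dawley rats, 23 days old, primed with estradiol 5 μg s.c. in 20% ethanol/sunflower oil on two days and used 24 h later. Under ether, they received 51 μCi tracer (30 Ci/mmol) iv via the tail vein in 0.1 mL 10% ethanol/saline. Killed by decapitation at 1 h; tissues weighed and gamma-counted. Results as %ID/g or tissue ratios, mean ± SD, n = 5.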

[4] = target: T1, Progesterone receptor (Rattus norvegicus); experiment: Tissue distribution in ovaries 1 hr after [18F]4 injection into estrogen-primed immature rats at normal dose; details: Female gonad; outline: as §2
[5] = target: T1, Progesterone receptor (Rattus norvegicus); experiment: Tissue distribution in lung 1 hr after [18F]4 injection into estrogen-primed immature rats at low dose
Outline: (§3)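 Estrogen-primed immature female Sprague-Dawley rats (estradiol 5 μg s.c. daily ×2, used 24 h later) were given a reduced tracer dose of 30 μCi in 0.04 mL 10% ethanol/saline, tail vein iv, under ether. Decapitated at 1 h; organs weighed and gamma-counted. Results as %ID/g or uterus/tissue ratio, mean ± SD, n = 5.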

[6] = target: T1, Progesterone receptor (Rattus norvegicus); experiment: Tissue distribution in uterus/blood 3 hr after [18F]4 injection into estrogen-primed immature rats at low dose
[7] = target: T1, Progesterone receptor (Rattus norvegicus); experiment: Tissue distribution in fat 1 hr after [18F]4 injection into estrogen-primed immature rats at normal dose; details: Adipose tissue; outline: as §2
[8] = target: T1, Progesterone receptor (Rattus norvegicus); experiment: Tissue distribution in liver 1 hr after [18F]4 injection into estrogen-primed immature rats at normal dose; outline: as §2
[9] = target: T1, Progesterone receptor (Rattus norvegicus); experiment: Tissue distribution in kidney 1 hr after [18F]4 injection into estrogen-primed immature rats at normal dose; outline: as §2
[10] = target: T1, Progesterone receptor (Rattus norvegicus); experiment: Tissue distribution in brain 1 hr after [18F]4 injection into estrogen-primed immature rats at normal dose; outline: as §2
[11] = target: T1, Progesterone receptor (Rattus norvegicus); experiment: Tissue distribution in muscle 1 hr after [18F]4 injection into estrogen-primed immature rats co-injected with uterine uptake blocker (ORG2058)
Outline: (§4)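 Blocking group: estrogen-primed immature female Sprague-Dawley rats (estradiol 5 μg s.c. ×2 days, used 24 h later). ORG 2058 18 μg was co-injected with the tracer dose iv via tail vein, 0.2 mL injection volume in 10% ethanol/saline. Killed 1 h later; tissues weighed and gamma-counted. Results as %ID/g or ratios, mean ± SD, n = 5.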

[12] = target: T1, Progesterone receptor (Rattus norvegicus); experiment: Tissue distribution in ovaries 1 hr after [18F]4 injection into estrogen-primed immature rats at low dose; details: Female gonad; outline: as §3
[13] = target: T1, Progesterone receptor (Rattus norvegicus); experiment: Tissue distribution in uterus 1 hr after [18F]-4 injection into estrogen-primed immature rats co-injected with uterin uptake blocker (ORG 2058); outline: as §4
[14] = target: T1, Progesterone receptor (Rattus norvegicus); experiment: Tissue distribution in bone 1 hr after [18F]4 injection into estrogen-primed immature rats at normal dose; details: Bone element; outline: as §2

Structure (SMILES) | Injected dose/g [1] | Injected dose/g [2] | uterus/blood ratio [3] | Injected dose/g [4] | Injected dose/g [5] | uterus/blood ratio [6] | Injected dose/g [7] | Injected dose/g [8] | Injected dose/g [9] | Injected dose/g [10] | Injected dose/g [11] | Injected dose/g [12] | Injected dose/g [13] | Injected dose/g [14]
CC(=O)[C@@]12O[C@](C)(c3ccc(F)cc3)O[C@@H]1CC1C3CCC4=CC(=O)CC[C@]4(C)C3CC[C@@]12C (stereo partly drawn) | 1.93% | 0.49% | 6.59 | 3.93% | 1.46% | 7.57 | 5.76% | 3.41% | 2.18% | 0.56% | 0.76% | 3.68% | 1.27% | 1.76%
C[C@@]1(c2ccc(F)cc2)O[C@@H]2CC3C4CCC5=CC(=O)CC[C@@H]5C4CC[C@]3(C)[C@]2(C(=O)CO)O1 (stereo partly drawn) | 1.36% | 0.16% | 14 | 2.8% | 0.72% | 38 | 3.53% | 4.25% | 1.42% | 0.34% | 0.35% | 2.66% | 0.86% | 0.62%
